Data reported in ChEMBL document CHEMBL4765399, “Design, synthesis, and biological evaluation of 5-((8-methoxy-2-methylquinolin-4-yl)amino)-1H-indole-2-carbohydrazide derivatives as novel Nur77 modulators” (Eur J Med Chem, 2020).

How the values were obtained:
L02 = test: Cytotoxicity against human L02 cells assessed as reduction in cell viability incubated for 48 hrs by MTT assay; assay type: cell-based; settings: L02, 48 h
How it was run: (§1)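 MTT assay after 48 h exposure at six concentrations, range chosen by cytotoxicity. Inhibition = (ODcontrol − ODtest)/ODcontrol × 100%; IC50 is the concentration halving OD versus untreated cells. Means ± SD of three independent determinations. HepG2 and SMMC-7721 grown in DMEM, QGY-7703 and LO2 in RPMI 1640, with 10% FBS at 37 °C.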

QGY-7703 = test: Antiproliferative activity against human QGY-7703 cells assessed as reduction in cell viability incubated for 48 hrs by MTT assay; assay type: functional, cell-based; settings: QGY-7703, 48 h; how it was run: as §1
SMMC-7721 = test: Antiproliferative activity against human SMMC-7721 cells assessed as reduction in cell viability incubated for 48 hrs by MTT assay; assay type: functional, cell-based; settings: SMMC-7721, 48 h; how it was run: as §1
HepG2 = test: Antiproliferative activity against human HepG2 cells assessed as reduction in cell viability incubated for 48 hrs by MTT assay; assay type: functional, cell-based; settings: HepG2, 48 h; how it was run: as §1
[1] = biological target: Nuclear receptor subfamily 4immunitygroup A member 1 (Homo sapiens, UniProt P22736); test: Binding affinity to Nur77 ligand binding domain (unknown origin) at 10 uM by surface plasmon resonance analysis; settings: filed as modulator
How it was run: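 Single-concentration SPR screen at 10.0 µM against Nur77-LBD; binding given as RU response.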

Nuclear receptor subfamily 4immunitygroup A member 1, sequence (P22736 whole entry, the tested form may be a part): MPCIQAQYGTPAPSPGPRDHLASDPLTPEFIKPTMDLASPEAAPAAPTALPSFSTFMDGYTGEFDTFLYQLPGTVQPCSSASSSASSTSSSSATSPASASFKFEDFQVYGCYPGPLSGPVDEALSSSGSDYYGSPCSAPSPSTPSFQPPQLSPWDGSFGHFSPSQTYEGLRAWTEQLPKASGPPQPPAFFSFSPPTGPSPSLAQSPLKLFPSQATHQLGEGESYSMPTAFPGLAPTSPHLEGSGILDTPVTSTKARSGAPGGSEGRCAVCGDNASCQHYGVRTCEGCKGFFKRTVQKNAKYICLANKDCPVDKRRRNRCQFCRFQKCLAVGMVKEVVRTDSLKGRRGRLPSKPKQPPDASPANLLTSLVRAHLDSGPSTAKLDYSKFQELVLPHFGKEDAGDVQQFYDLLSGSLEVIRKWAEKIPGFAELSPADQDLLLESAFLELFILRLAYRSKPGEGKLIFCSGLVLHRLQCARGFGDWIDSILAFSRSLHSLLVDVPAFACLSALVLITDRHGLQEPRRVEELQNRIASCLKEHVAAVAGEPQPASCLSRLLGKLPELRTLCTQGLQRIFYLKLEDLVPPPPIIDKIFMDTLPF

SMILES | IC50 (L02) [µM] | IC50 (QGY-7703) [µM] | IC50 (SMMC-7721) [µM] | IC50 (HepG2) [µM] | Activity [1] [RU]
COc1ccc(/C=N/NC(=O)c2cc3cc(Nc4cc(C)nc5c(OC)cccc45)ccc3[nH]2)c2ccccc12 | 9.16 | 4.61 | 11 | 16.6 | 
COc1cccc2c(Nc3ccc4[nH]c(C(=O)N/N=C/c5cccc(C)c5)cc4c3)cc(C)nc12 | 3.16 | 1.74 | 3.14 | 2.92 | 
COc1ccccc1/C=N/NC(=O)c1cc2cc(Nc3cc(C)nc4c(OC)cccc34)ccc2[nH]1 | 5.17 | 3.4 | 4.58 | 2.1 | 
COc1ccc(/C=N/NC(=O)c2cc3cc(Nc4cc(C)nc5c(OC)cccc45)ccc3[nH]2)c(OC)c1 | 5.72 | 5 | 16.2 | 7.47 | 
COc1cccc2c(Nc3ccc4[nH]c(C(=O)N/N=C/c5ccc([N+](=O)[O-])cc5O)cc4c3)cc(C)nc12 | > 20 | > 20 | > 20 | > 20 | 
COc1cccc2c(Nc3ccc4[nH]c(C(=O)N/N=C/c5cccs5)cc4c3)cc(C)nc12 | 6.33 | 1.53 | 6.49 | 5.44 | 
COc1cccc2c(Nc3ccc4[nH]c(C(=O)N/N=C/c5ccc(O)cc5)cc4c3)cc(C)nc12 | 9.31 | 14.1 | > 20 | > 20 | 
COc1ccc(/C=N/NC(=O)c2cc3cc(Nc4cc(C)nc5c(OC)cccc45)ccc3[nH]2)cc1OC | > 20 | > 20 | > 20 | > 20 | 
COc1cccc2c(Nc3ccc4[nH]c(C(=O)N/N=C/c5cccc(C(F)(F)F)c5)cc4c3)cc(C)nc12 | 13.5 | 5.39 | > 20 | 4.19 | 
CC1=C(O)C(=O)C=C2C1=CC=C1[C@@]2(C)CC[C@@]2(C)[C@@H]3C[C@](C)(C(=O)O)CC[C@]3(C)CC[C@]12C [CELASTROL] | 1.94 | 2.43 | 1.07 | 1.3 | 
COc1ccc(/C=N/NC(=O)c2cc3cc(Nc4cc(C)nc5c(OC)cccc45)ccc3[nH]2)cc1C(F)(F)F | 5.23 | 0.4 | 0.73 | 1.98 | 91
COc1ccc(/C=N/NC(=O)c2cc3cc(Nc4cc(C)nc5c(OC)cccc45)ccc3[nH]2)cc1 | 0.76 | > 20 | 1.21 | 0.69 | 88.2
COc1cccc2c(Nc3ccc4[nH]c(C(=O)N/N=C/c5cc(O)ccc5O)cc4c3)cc(C)nc12 | > 20 | > 20 | > 20 | > 20 | 
COc1cccc2c(Nc3ccc4[nH]c(C(=O)N/N=C/c5cc(C(C)(C)C)c(O)c(C(C)(C)C)c5)cc4c3)cc(C)nc12 | 3.54 | 4.02 | > 20 | 7.45 | 
COc1cccc2c(Nc3ccc4[nH]c(C(=O)N/N=C/c5cc6ccccc6nc5Cl)cc4c3)cc(C)nc12 | > 20 | 9.31 | 18.8 | > 20 | 
COc1cccc2c(Nc3ccc4[nH]c(C(=O)N/N=C/c5ccc(C(F)(F)F)cc5C(F)(F)F)cc4c3)cc(C)nc12 | > 20 | > 20 | > 20 | > 20 | 
COc1cccc2c(Nc3ccc4[nH]c(C(=O)N/N=C/c5ccnc6ccccc56)cc4c3)cc(C)nc12 | > 20 | 15.5 | > 20 | > 20 | 
COc1cccc2c(Nc3ccc4[nH]c(C(=O)N/N=C/c5ccccc5F)cc4c3)cc(C)nc12 | 2.48 | 5.42 | 1.38 | 1.22 | 

SMILES | IC50 (L02) [µM] | IC50 (QGY-7703) [µM] | IC50 (SMMC-7721) [µM] | IC50 (HepG2) [µM] | Activity [1] [RU]
COc1cccc2c(Nc3ccc4[nH]c(C(=O)N/N=C/c5cccnc5)cc4c3)cc(C)nc12 | > 20 | > 20 | > 20 | > 20 | 
COc1cccc2c(Nc3ccc4[nH]c(C(=O)N/N=C/c5ccc(O)cc5O)cc4c3)cc(C)nc12 | 15.9 | > 20 | > 20 | 8.15 | 
COc1cccc2c(Nc3ccc4[nH]c(C(=O)N/N=C/c5ccccn5)cc4c3)cc(C)nc12 | 10.3 | > 20 | 4.37 | 14.7 | 
COc1cccc(/C=N/NC(=O)c2cc3cc(Nc4cc(C)nc5c(OC)cccc45)ccc3[nH]2)c1 | 9.85 | > 20 | 1.75 | > 20 | 
COc1cccc2c(Nc3ccc4[nH]c(C(=O)N/N=C/c5ccc(C#N)cc5)cc4c3)cc(C)nc12 | 2.8 | 2.36 | > 20 | 10.4 | 
COc1cccc2c(Nc3ccc4[nH]c(C(=O)N/N=C/c5cc(C(F)(F)F)ccc5Br)cc4c3)cc(C)nc12 | > 20 | 12.7 | > 20 | > 20 | 
COc1cccc(/C=N/NC(=O)c2cc3cc(Nc4cc(C)nc5c(OC)cccc45)ccc3[nH]2)c1OC | 2.79 | 1.96 | 4.89 | 1.09 | 
COc1ccc(/C=N/NC(=O)c2cc3cc(Nc4cc(C)nc5c(OC)cccc45)ccc3[nH]2)c(OC)c1OC | 13.7 | 3.78 | 8.43 | 6.32 | 
COc1cc(/C=N/NC(=O)c2cc3cc(Nc4cc(C)nc5c(OC)cccc45)ccc3[nH]2)cc(OC)c1OC | > 20 | > 20 | > 20 | > 20 | 
COc1cc(/C=N/NC(=O)c2cc3cc(Nc4cc(C)nc5c(OC)cccc45)ccc3[nH]2)cc(OC)c1 | > 20 | > 20 | > 20 | > 20 | 
COc1ccc(/C=N/NC(=O)c2cc3cc(Nc4cc(C)nc5c(OC)cccc45)ccc3[nH]2)cc1Br | 1.2 | 1.89 | > 20 | > 20 | 
COc1cccc2c(Nc3ccc4[nH]c(C(=O)N/N=C/c5ccc(F)c(C(F)(F)F)c5)cc4c3)cc(C)nc12 | > 20 | 2.43 | > 20 | 2.17 | 
COc1cccc2c(Nc3ccc4[nH]c(C(=O)N/N=C/c5ccncc5)cc4c3)cc(C)nc12 | > 20 | > 20 | > 20 | > 20 | 
COc1cccc2c(Nc3ccc4[nH]c(C(=O)N/N=C/c5ccc[nH]5)cc4c3)cc(C)nc12 | > 20 | > 20 | > 20 | > 20 | 
COc1cccc(OC)c1/C=N/NC(=O)c1cc2cc(Nc3cc(C)nc4c(OC)cccc34)ccc2[nH]1 | 7.31 | > 20 | 11.7 | 7.52 | 
COc1cccc2c(Nc3ccc4[nH]c(C(=O)N/N=C/c5ccccc5Cl)cc4c3)cc(C)nc12 | 3.68 | 1.06 | 0.98 | 1.24 | 
COc1ccc2[nH]c(C)c(/C=N/NC(=O)c3cc4cc(Nc5cc(C)nc6c(OC)cccc56)ccc4[nH]3)c2c1 | > 20 | 14.1 | > 20 | 6.62 | 
O=C(O)c1ccc2cc(-c3ccc(O)c(C45CC6CC(CC(C6)C4)C5)c3)ccc2c1 [O-DEMETHYLATED ADAPALENE] | 10.1 | 2.38 | 5.25 | 2.93 | 
